Measured values published in ChEMBL document CHEMBL2413042, “Design, synthesis and evaluation of dialkyl 4-(benzo[d][1,3]dioxol-6-yl)-1,4-dihydro-2,6-dimethyl-1-substituted pyridine-3,5-dicarboxylates as potential anticonvulsants and their molecular properties prediction” (Eur J Med Chem, 2013).
Values after ≈ are worked out from the molar mass of the structure shown. Active and inactive are the calls of the source. The calls are words filed in the database; no cut-off is given here.

Tests used:
Rattus norvegicus [1] = assay: Anticonvulsant activity in Wistar albino rat assessed as protection against subcutaneous pentylenetetrazole-induced mortality at 50 mg/kg, po administered 1 hr prior to pentylenetetrazole challenge measured for 300 secs relative to control; assay type: functional
Outline: (§1)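 Male Wistar albino rats, six per group. Test agents were given orally as suspensions in 0.5% sodium carboxymethylcellulose; the reference was given i.p.; the vehicle group served as control. Pentylenetetrazole 80 mg/kg was given s.c. 1 h later. Onset of clonic convulsions and protection against mortality were recorded, with a 300 sec maximum latency. Mean±SEM; one-way ANOVA with Dunnett's test.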

[2] = test system: Radical scavenging activity; assay: Antioxidant activity assessed as DPPH free radical scavenging activity under dark condition after 30 mins; assay type: functional
Outline: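 Test compound in ethanol (10, 50, 100, 250, 500 μg/ml solutions) was added to 0.004% DPPH in methanol. The mixture was kept in the dark for 30 min and absorbance was read at 517 nm. Percent radical inhibition was calculated, with ascorbic acid as reference, and IC50 was derived.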

Rattus norvegicus [3] = assay: Anticonvulsant activity in Wistar albino rat assessed as protection against maximum electric shock-induced hind limb tonic extension at 50 mg/kg, po administered 1 hr followed by maximum electric shock induction relative to control; assay type: functional, Hindlimb
Outline: (§2)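 Male Wistar albino rats, six per group, were given test compound orally as a suspension in 0.5% sodium carboxymethylcellulose. Controls received vehicle; phenytoin 30 mg/kg was given orally. One hour after dosing, 150 mA was applied for 0.2 sec through corneal electrodes. Duration of hind limb tonic extension was recorded. Values are mean±SEM; ANOVA with Dunnett's test vs control.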

Rattus norvegicus [4] = assay: Anticonvulsant activity in Wistar albino rat assessed as time of onset of subcutaneous pentylenetetrazole-induced clonic convulsion at 50 mg/kg, po administered 1 hr prior to pentylenetetrazole challenge measured for 300 secs (reference value: 83 +/- 4 secs); assay type: functional
Mus musculus = assay: Antinociceptive activity in Swiss albino mouse assessed as reduction of capsaicin-induced flinching at 10 mg/kg, po administered 1 hr followed by capsaicin challenge; assay type: functional; set-up: scale not given: the % may be the effect or the level left
Outline: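 Male Swiss mice (18-22 g), six per group, were dosed by oral gavage with compound in 0.5% sodium carboxymethylcellulose. One hour later, capsaicin (1 nmol/paw, 20 μl) was injected intraplantar into the right hind paw. Flinches of the injected paw were counted for 5 min. Values are mean±SEM; ANOVA with Dunnett's test vs vehicle control.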

Rattus norvegicus [5] = assay: Anticonvulsant activity in Wistar albino rat assessed as time of onset of subcutaneous pentylenetetrazole-induced clonic convulsion at 30 mg/kg administered 1 hr prior to pentylenetetrazole challenge measured for 300 secs (reference value: 83 +/- 4 secs); assay type: functional
Rattus norvegicus [6] = assay: Anticonvulsant activity in Wistar albino rat assessed as protection against subcutaneous pentylenetetrazole-induced mortality at 30 mg/kg administered 1 hr prior to pentylenetetrazole challenge measured for 300 secs relative to control; assay type: functional
Rattus norvegicus [7] = assay: Anticonvulsant activity in Wistar albino rat assessed as protection against maximum electric shock-induced hind limb tonic extension at 30 mg/kg administered 1 hr followed by maximum electric shock induction relative to control; assay type: functional, Hindlimb
Outline: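 Male Wistar albino rats, six per group, dosed orally as a suspension in 0.5% sodium carboxymethylcellulose, with a vehicle control group. One hour later, 150 mA for 0.2 sec was applied through corneal electrodes. Duration of hind limb tonic extension was recorded, and abolition or reduction of extension was scored against control. Mean±SEM; one-way ANOVA with Dunnett's test.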

Rattus norvegicus [8] = assay: Anticonvulsant activity in Wistar albino rat assessed as protection against maximum electric shock-induced hind limb tonic extension at 100 mg/kg, po administered 1 hr followed by maximum electric shock induction relative to control; assay type: functional, Hindlimb; outline: as §2
Rattus norvegicus [9] = assay: Anticonvulsant activity in Wistar albino rat assessed as protection against subcutaneous pentylenetetrazole-induced mortality at 100 mg/kg, po administered 1 hr prior to pentylenetetrazole challenge measured for 300 secs relative to control; assay type: functional; outline: as §1
Rattus norvegicus [10] = assay: Anticonvulsant activity in po dosed Wistar albino rat assessed as protection against subcutaneous pentylenetetrazole-induced mortality administered 1 hr prior to pentylenetetrazole challenge measured for 300 secs; assay type: functional, organism-based
Rattus norvegicus [11] = assay: Anticonvulsant activity in Wistar albino rat assessed as time of onset of subcutaneous pentylenetetrazole-induced clonic convulsion at 100 mg/kg, po administered 1 hr prior to pentylenetetrazole challenge measured for 300 secs (reference value: 83 +/- 3.8 secs); assay type: functional
Rattus norvegicus [12] = assay: Anticonvulsant activity in Wistar albino rat assessed as protection against maximum electric shock-induced hind limb tonic extension at 25 mg/kg, po administered 1 hr followed by maximum electric shock induction relative to control; assay type: functional, Hindlimb; outline: as §2
Rattus norvegicus [13] = assay: Anticonvulsant activity in po dosed Wistar albino rat assessed as protection against maximum electric shock-induced hind limb tonic extension administered 1 hr followed by maximum electric shock induction; assay type: functional, organism-based; settings: Hindlimb; outline: as §2
Rattus norvegicus [14] = assay: Anticonvulsant activity in Wistar albino rat assessed as time of onset of subcutaneous pentylenetetrazole-induced clonic convulsion at 25 mg/kg, po administered 1 hr prior to pentylenetetrazole challenge measured for 300 secs (reference value: 83 +/- 3.8 secs); assay type: functional
Rattus norvegicus [15] = assay: Anticonvulsant activity in Wistar albino rat assessed as protection against subcutaneous pentylenetetrazole-induced mortality at 25 mg/kg, po administered 1 hr prior to pentylenetetrazole challenge measured for 300 secs relative to control; assay type: functional; outline: as §1
Rattus norvegicus [16] = assay: Anticonvulsant activity in po dosed Wistar albino rat assessed as inhibition of subcutaneous pentylenetetrazole-induced seizure administered 1 hr prior to pentylenetetrazole challenge measured for 300 secs; assay type: functional, organism-based
Rattus norvegicus [17] = assay: Anticonvulsant activity in Wistar albino rat assessed as protection against maximum electric shock-induced hind limb tonic extension administered 1 hr followed by maximum electric shock induction; assay type: functional, organism-based; settings: Hindlimb; outline: as §2
Rattus norvegicus [18] = assay: Anticonvulsant activity in Wistar albino rat assessed as protection against maximum electric shock-induced hind limb tonic extension at 30 mg/kg, po administered 1 hr followed by maximum electric shock induction relative to control; assay type: functional, Hindlimb; outline: as §2
Rattus norvegicus [19] = assay: Anticonvulsant activity in Wistar albino rat assessed as time of onset of subcutaneous pentylenetetrazole-induced clonic convulsion at 5 mg/kg, ip administered 1 hr prior to pentylenetetrazole challenge measured for 300 secs (reference value: 83 +/- 4 secs); assay type: functional; outline: as §1

Row | SMILES | Activity (Rattus norvegicus [1]) [%] | IC50 [2] [µg/mL] | Activity (Rattus norvegicus [3]) [%] | Time (Rattus norvegicus [4]) [s] | other results
1 | COC(=O)C1=C(C)N(c2ccc([N+](=O)[O-])cc2)C(C)=C(C(=O)OC)C1c1ccc2c(c1)OCO2 | 0 | 1289 (≈ 2760 µM) | 7.9 | 93 | –
2 | CCOC(=O)C1=C(C)N(c2ccccc2)C(C)=C(C(=O)OCC)C1c1ccc2c(c1)OCO2 | 66.6 | 443 (≈ 986 µM) | 46 | 275 | –
3 | COC(=O)C1=C(C)N(c2ccccc2[N+](=O)[O-])C(C)=C(C(=O)OC)C1c1ccc2c(c1)OCO2 | 0 | 2354 (≈ 5050 µM) | 33.3 | 174 | –
4 | CCOC(=O)C1=C(C)N(c2ccccc2[N+](=O)[O-])C(C)=C(C(=O)OC)C1c1ccc2c(c1)OCO2 (stereo not given) | 33.3 | 933 (≈ 1940 µM) | 44.5 | 251 | –
5 | CCOC(=O)C1=C(C)N(c2ccc([N+](=O)[O-])cc2)C(C)=C(C(=O)OCC)C1c1ccc2c(c1)OCO2 | 66.6 | 597 (≈ 1210 µM) | 46 | 237 | –
6 | CCOC(=O)C1=C(C)N(c2ccccc2[N+](=O)[O-])C(C)=C(C(=O)OCC)C1c1ccc2c(c1)OCO2 | 66.6 | 874 (≈ 1770 µM) | 60.3 | 293 | –
7 | COC(=O)C1=C(C)NC(C)=C(C(=O)OC)C1c1ccc2c(c1)OCO2 | 0 | 604 (≈ 1750 µM) | 27 | 200 | Activity (Mus musculus): 21%
8 | CCOC(=O)C1=C(C)NC(C)=C(C(=O)OC)C1c1ccc2c(c1)OCO2 (stereo not given) | 33.3 | 467 (≈ 1300 µM) | 28.5 | 233 | –
9 | COC(=O)C1=C(C)NC(C)=C(C(=O)OC)C1c1ccccc1[N+](=O)[O-] [NIFEDIPINE] | – | – | – | – | Time (Rattus norvegicus [5]): 215 s; Activity (Rattus norvegicus [6]): 33.3%; Activity (Rattus norvegicus [7]): 66.6%
10 | CCOC(=O)C1=C(C)NC(C)=C(C(=O)OCC)C1c1ccc2c(c1)OCO2 | 100 | 375 (≈ 1000 µM) | 59 | >300 | Activity (Rattus norvegicus [8]): 72%; Activity (Rattus norvegicus [9]): 0%; Activity (Rattus norvegicus [10]): Dose-dependent effect; Activity (Mus musculus): 8%; Time (Rattus norvegicus [11]): >300 s; Activity (Rattus norvegicus [12]): 41.6%; Activity (Rattus norvegicus [13]): Dose-dependent effect; Time (Rattus norvegicus [14]): 194 s; Activity (Rattus norvegicus [15]): 100%; inhibition (Rattus norvegicus [16]): Dose-dependent effect
11 | O=C1O[C@H]([C@@H](O)CO)C(O)=C1O [ASCORBIC ACID] | – | 32 (≈ 182 µM) | – | – | –
12 | COC(=O)C1=C(C)NC(C)=C(C(=O)OC(C)C)C1c1cccc2nonc12 (stereo not given) | – | – | – | – | Activity (Rattus norvegicus [17]): Active
13 | O=C1NC(=O)C(c2ccccc2)(c2ccccc2)N1 [PHENYTOIN] | – | – | – | – | Activity (Rattus norvegicus [18]): 69.8%
14 | COC(=O)C1=C(C)N(c2cccc([N+](=O)[O-])c2)C(C)=C(C(=O)OC)C1c1ccc2c(c1)OCO2 | 0 | 521 (≈ 1120 µM) | 11.1 | 138 | –
15 | CCOC(=O)C1=C(C)N(c2ccccc2)C(C)=C(C(=O)OC)C1c1ccc2c(c1)OCO2 (stereo not given) | 0 | 740 (≈ 1700 µM) | 41.2 | 221 | –
16 | COC(=O)C1=C(C)N(c2ccccc2)C(C)=C(C(=O)OC)C1c1ccc2c(c1)OCO2 | 0 | 542 (≈ 1290 µM) | 41.2 | 200 | Activity (Mus musculus): 0%
17 | CCOC(=O)C1=C(C)N(c2cccc([N+](=O)[O-])c2)C(C)=C(C(=O)OCC)C1c1ccc2c(c1)OCO2 | 33.3 | 363 (≈ 734 µM) | 49.2 | 250 | –
18 | CCOC(=O)C1=C(C)N(c2ccc([N+](=O)[O-])cc2)C(C)=C(C(=O)OC)C1c1ccc2c(c1)OCO2 (stereo not given) | 33.3 | 854 (≈ 1780 µM) | 31.7 | 225 | Activity (Mus musculus): 4%
19 | CN1C(=O)CN=C(c2ccccc2)c2cc(Cl)ccc21 [DIAZEPAM] | – | – | – | – | Time (Rattus norvegicus [19]): 262 s
20 | CCOC(=O)C1=C(C)N(c2cccc([N+](=O)[O-])c2)C(C)=C(C(=O)OC)C1c1ccc2c(c1)OCO2 (stereo not given) | 0 | 386 (≈ 803 µM) | 28.5 | 136 | –
